Reference: the RNAGym collection of RNA variant scans (doi:10.1126/science.aae0568)
Variants at the floor of the assay were thinned out.

B1: tRNA (parent)
chain: GUUCCGUUGGCGUAAUGGUAACGCGUCUCCCUCCUAAGGAGAAGACUGCGGGUUCGAGUCCCGUACGGAACG

Variants of: B1
Assay: yeast fitness relative to wild type (ratio to wild type); higher = fitter; tRNA-Arg(CCU), competitive growth, 37 C, YPD
Procedure, shortened: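 Changes in genotype frequencies gave Darwinian fitness relative to wild type. Frequencies were read by 100-nucleotide paired-end sequencing of gene amplicons before and after pooled Saccharomyces cerevisiae strains, carrying tRNA-Arg(CCU) gene variants at the native locus, were competed in YPD at 37°C for 24 hours in six replicates. A genotype was kept only with ≥ 100 starting reads, and estimates < 0.5 were set to 0.5.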

First: C11U C31U U59A
Second: C11U C33A C34G
The yeast fitness of the first is lower: ≤ 0.5 for the first, 0.526 for the second.

C11U C33G C46A C61A and C11U C33G C60A cannot be ordered by yeast fitness: ≤ 0.5 for the first, ≤ 0.5 for the second.

C11U C33G C61U and C11U C33G U54A U64A cannot be ordered by yeast fitness: ≤ 0.5 for the first, ≤ 0.5 for the second.

Compared with C11U C33U A69U, C11U C33U G68C is lower in yeast fitness: 0.605 for the first, 0.527 for the second.

C11U C34A A36C and C11U C34A A36C G67C cannot be ordered by yeast fitness: ≤ 0.5 for the first, ≤ 0.5 for the second.

Going from C11U C34A A57G to C11U C34A A70G, the yeast fitness rises from 0.548 to 0.581.

C11U C34A C46U and C11U C34A C61U cannot be ordered by yeast fitness: ≤ 0.5 for the first, ≤ 0.5 for the second.

C11U C34A G41C A42G and C11U C34G A40C A43G G51C cannot be ordered by yeast fitness: ≤ 0.5 for the first, ≤ 0.5 for the second.

C11U C34G A45C G51A A65U and C11U C34G G38C C61U cannot be ordered by yeast fitness: ≤ 0.5 for the first, ≤ 0.5 for the second.

First: C11U C34G U47G
Second: C11U C34U
The yeast fitness of the first is lower: ≤ 0.5 for the first, 0.714 for the second.

C11U C34U A43G and C11U C34U G38A G44C C66U cannot be ordered by yeast fitness: ≤ 0.5 for the first, ≤ 0.5 for the second.

Compared with C11U C34U G48A G67U, C11U C46A is higher in yeast fitness: ≤ 0.5 for the first, 1.03 for the second.

Going from C11U C46A A65U to C11U C46U, the yeast fitness rises from 0.682 to 1.

Going from C11U C46U A70G to C11U C46U C49U G67C, the yeast fitness falls from 0.786 to ≤ 0.5.

C11U C46U G52C U59C C66U and C11U C46U G56C A69U cannot be ordered by yeast fitness: ≤ 0.5 for the first, ≤ 0.5 for the second.

Compared with C11U C46U G67C, C11U C49A is higher in yeast fitness: 0.608 for the first, 0.724 for the second.

C11U C49G A57C G67U and C11U C49G C55G C61G cannot be ordered by yeast fitness: ≤ 0.5 for the first, ≤ 0.5 for the second.

Going from C11U C49U to C11U C49U A65C, the yeast fitness falls from 0.976 to 0.727.

First: C11U C49U C61A
Second: C11U C49U G56C C62U
The yeast fitness of the first is higher: 0.555 for the first, ≤ 0.5 for the second.

Going from C11U C55A G56C G67C to C11U C55G, the yeast fitness rises from ≤ 0.5 to 0.594.

Going from C11U C55G A69C to C11U C55G A70C, the yeast fitness rises from 0.509 to 0.541.

C11U C55G C66U and C11U C55G G67A cannot be ordered by yeast fitness: ≤ 0.5 for the first, ≤ 0.5 for the second.

Compared with C11U C55U G68C, C11U C60A is higher in yeast fitness: 0.537 for the first, 0.631 for the second.

First: C11U C60G C62U G68C
Second: C11U C60G G67A
The yeast fitness of the first is lower: 0.505 for the first, 0.549 for the second.

Compared with C11U C61A C62U G63C A70U, C11U C61A G67A is higher in yeast fitness: ≤ 0.5 for the first, 0.53 for the second.

Going from C11U C61G A65C to C11U C61U, the yeast fitness rises from 0.609 to 0.827.

Compared with C11U C61U A70G, C11U C61U G68A is lower in yeast fitness: 0.77 for the first, 0.615 for the second.

Compared with C11U C62A, C11U C62G is higher in yeast fitness: 0.743 for the first, 0.912 for the second.

First: C11U C62G A69U
Second: C11U C62G C66A
The yeast fitness of the first is higher: 0.578 for the first, ≤ 0.5 for the second.

Going from C11U C62U to C11U C62U A69C, the yeast fitness falls from 0.943 to 0.842.

First: C11U C62U A70C
Second: C11U C66U
The yeast fitness of the first is lower: 0.698 for the first, 0.931 for the second.

Going from C11U G12A A15C C31A G51A to C11U G12A A15C C31A G51A C66U, the yeast fitness rises from ≤ 0.5 to 0.594.

First: C11U G12A C24U U47C
Second: C11U G12A C61U
The yeast fitness of the first is lower: ≤ 0.5 for the first, 0.511 for the second.

Going from C11U G12A C66U to C11U G12A G44C C46U U59A, the yeast fitness falls from 0.587 to ≤ 0.5.

First: C11U G12C A21U U32A
Second: C11U G12C C46A
The yeast fitness of the first is higher: 0.694 for the first, ≤ 0.5 for the second.

C11U G17A A57G and C11U G17A C34U C55G cannot be ordered by yeast fitness: ≤ 0.5 for the first, ≤ 0.5 for the second.

First: C11U G17A C49U
Second: C11U G17C
The yeast fitness of the first is lower: 0.596 for the first, 0.768 for the second.

Compared with C11U G17C A21C C24A G41A C46G C61A, C11U G17C A21U is higher in yeast fitness: ≤ 0.5 for the first, 0.541 for the second.

Compared with C11U G17C A37G G56C C61A A65G C66G, C11U G17C A45G is higher in yeast fitness: ≤ 0.5 for the first, 0.586 for the second.

C11U G17U A40U A42U C49G G51A C66A G68C and C11U G18A A40U cannot be ordered by yeast fitness: ≤ 0.5 for the first, ≤ 0.5 for the second.

First: C11U G18A A43U
Second: C11U G18A C31U A40U U47G
The yeast fitness of the first is higher: 0.533 for the first, ≤ 0.5 for the second.

C11U G18A G23A A36U G48C and C11U G18A G23C C34U cannot be ordered by yeast fitness: ≤ 0.5 for the first, ≤ 0.5 for the second.

Going from C11U G18C to C11U G18C G23C A57C, the yeast fitness falls from 0.728 to ≤ 0.5.

C11U G18C G39C and C11U G23A C60G C62A cannot be ordered by yeast fitness: ≤ 0.5 for the first, ≤ 0.5 for the second.

Going from C11U G23C to C11U G23C G58A, the yeast fitness falls from 0.757 to 0.669.

Going from C11U G25A A43G to C11U G25A A43G G51C C55G, the yeast fitness rises from 0.592 to 0.695.

C11U G25A A57C C60U G67C and C11U G25A A57U cannot be ordered by yeast fitness: ≤ 0.5 for the first, ≤ 0.5 for the second.

Compared with C11U G25A A70C, C11U G25A C29A A42C A45G is lower in yeast fitness: 0.892 for the first, ≤ 0.5 for the second.

Going from C11U G25A C66U A70C to C11U G25A U59G, the yeast fitness falls from 0.688 to 0.538.

First: C11U G25C
Second: C11U G25C C34A
The yeast fitness of the first is higher: 0.982 for the first, 0.557 for the second.

First: C11U G25C C55U
Second: C11U G38A
The yeast fitness of the first is lower: ≤ 0.5 for the first, 1.02 for the second.

C11U G38A A40U G52C G68C A69G and C11U G38A A43C A65C cannot be ordered by yeast fitness: ≤ 0.5 for the first, ≤ 0.5 for the second.

C11U G38A C60G and C11U G38A C60U G67C cannot be ordered by yeast fitness: ≤ 0.5 for the first, ≤ 0.5 for the second.

Compared with C11U G38C C55G G67A, C11U G38C C62G is higher in yeast fitness: ≤ 0.5 for the first, 0.542 for the second.

C11U G38C U64G A70C and C11U G39C C55A cannot be ordered by yeast fitness: ≤ 0.5 for the first, ≤ 0.5 for the second.

First: C11U G39C C55G
Second: C11U G39C C66U
The yeast fitness of the first is lower: ≤ 0.5 for the first, 0.558 for the second.

C11U G39C G41A and C11U G39C G58A A70U cannot be ordered by yeast fitness: ≤ 0.5 for the first, ≤ 0.5 for the second.

Compared with C11U G41A A42G A70U, C11U G41A A65U is higher in yeast fitness: ≤ 0.5 for the first, 0.515 for the second.

Compared with C11U G41C, C11U G41C A42G is lower in yeast fitness: 0.852 for the first, 0.547 for the second.

Going from C11U G41C C60G to C11U G41C G68A A69C, the yeast fitness falls from 0.647 to ≤ 0.5.

First: C11U G44A A65C
Second: C11U G44A C55G
The yeast fitness of the first is higher: 0.704 for the first, 0.572 for the second.

First: C11U G44A C60G U64C
Second: C11U G44A C61A
The yeast fitness of the first is lower: ≤ 0.5 for the first, 0.823 for the second.

First: C11U G44A G63A
Second: C11U G44A U53G
The yeast fitness of the first is higher: 0.74 for the first, 0.529 for the second.

First: C11U G44C C61U
Second: C11U G44C C62A
The yeast fitness of the first is higher: 0.528 for the first, ≤ 0.5 for the second.

Going from C11U G44C G58A to C11U G44C G67A, the yeast fitness falls from 0.712 to 0.638.

First: C11U G48A
Second: C11U G48A A65C
The yeast fitness of the first is higher: 0.972 for the first, 0.663 for the second.

Compared with C11U G48A A65U, C11U G48A C49A U54A is lower in yeast fitness: 0.792 for the first, ≤ 0.5 for the second.

Going from C11U G48A C55A G58C to C11U G48A C62A, the yeast fitness rises from ≤ 0.5 to 0.762.

Going from C11U G48A G51A to C11U G48A G51C, the yeast fitness rises from 0.724 to 0.832.

Going from C11U G48A G51C G68U to C11U G48A G67C, the yeast fitness rises from 0.59 to 0.731.

First: C11U G48A U54C
Second: C11U G48C A65G
The yeast fitness of the first is lower: 0.677 for the first, 0.714 for the second.

First: C11U G50A G63A
Second: C11U G50C
The yeast fitness of the first is lower: 0.606 for the first, 0.759 for the second.

Going from C11U G51A to C11U G51A A65U, the yeast fitness falls from 0.727 to ≤ 0.5.

C11U G51A C61G and C11U G51A G56A U59C cannot be ordered by yeast fitness: ≤ 0.5 for the first, ≤ 0.5 for the second.

C11U G51A G58A A70C and C11U G51A G63C A69U cannot be ordered by yeast fitness: ≤ 0.5 for the first, ≤ 0.5 for the second.

First: C11U G51A U59A
Second: C11U G52A A69C
The yeast fitness of the first is lower: ≤ 0.5 for the first, 0.865 for the second.

C11U G52C A69G and C11U G52C C61G cannot be ordered by yeast fitness: ≤ 0.5 for the first, ≤ 0.5 for the second.

C11U G52C C66U and C11U G52C G67C cannot be ordered by yeast fitness: ≤ 0.5 for the first, ≤ 0.5 for the second.

First: C11U G56A A65C
Second: C11U G56C
The yeast fitness of the first is higher: 0.732 for the first, 0.709 for the second.

Going from C11U G56C A57U C60U to C11U G56C C62U, the yeast fitness rises from ≤ 0.5 to 0.575.

Going from C11U G56C C62U G68U to C11U G58A, the yeast fitness rises from ≤ 0.5 to 1.01.

First: C11U G58A A65G
Second: C11U G58A G63A
The yeast fitness of the first is higher: 0.777 for the first, 0.74 for the second.

Going from C11U G63C to C11U G63C C66U, the yeast fitness falls from 0.725 to ≤ 0.5.

For C11U G67C, the yeast fitness was 0.792.
